Most compounds without a hit are left out; they make up all but 1% or so of the library.
PglD inh – blocks C. jejuni PglD acetyltransferase activity. inhibition, % at 12.5 µM. 0.098% of 360,000 active. purified PglD enzyme, DTNB colorimetric CoA detection; in the data active = inhibition above about 16%, passing the limit was not always enough
PDI turbidity – blocks human protein disulfide isomerase activity | P07237 | PDI insulin aggregation turbidity, A650, 90 min | inhibition, % at 10 µM | 0.052% of 350,000 active | AID 588391;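 active = mean inhibition across replicates of 30% or more, whatever share of single replicates reach that level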
PvdQ acylase – blocks Pseudomonas aeruginosa PvdQ acylase activity; purified PvdQ acylase, fluorescence plate reader; inhibition, % at 10 µM; 0.063% of 340,000 active; AID 488965; in the data active = inhibition above about 30%, passing the limit was not always enough;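 note: 0% = vehicle neutral wells and 100% = reference inhibitor wells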
IMP-1 inhibitor – blocks Pseudomonas aeruginosa IMP-1 metallo-beta-lactamase; 0.45% of 290,000 active; AID 1556; inhibition, % at 5.6 µM; purified IMP-1, nitrocefin hydrolysis, epi-absorbance fluorescence;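 active = inhibition above the mean plus 3 SD of all compounds in the same screening run, cut at about 4.5% in these data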;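 note: 0% = IMP-1 with DMSO and 100% = DMSO wells lacking enzyme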
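Assay system: purified recombinant IMP-1 beta-lactamase. Input: IMP-1 0.2 nM before substrate addition. Buffer or medium: Zinc- and detergent-supplemented HEPES buffer, pH 7.1. Schedule: 25 °C, 15 min preincubation, 25 min reaction. Signal: Epi-absorbance fluorescence, 480 nm excitation, 530 nm emission. Evaluation: percent inhibition from optical density relative to buffer-blank wells.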
VIM-2 inhibitor – blocks Pseudomonas aeruginosa VIM-2 metallo-beta-lactamase. purified VIM-2, nitrocefin hydrolysis, epi-absorbance fluorescence. inhibition, % at 5.6 µM. 0.89% of 290,000 active;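 active = inhibition above the mean of all tested compounds plus 3 SD, cutoff set per screening run, cut at about 7.5% in these data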;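 note: red hydrolysis product quenches plate fluorescence so inhibitors raise well fluorescence; 0% = enzyme with DMSO and 100% = DMSO without enzyme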
ERp5 block – ERp5 (human) disulfide isomerase inhibition. inhibition, % at 9.99 µM. Q15084. ERp5 insulin aggregation, absorbance 650 nm, 90 min. 0.05% of 350,000 active;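 active = mean replicate inhibition above about 25%, with every replicate also reaching it, limit read from the data, passing the limit was not always enough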
Target sequence (Q15084 whole entry, looked up): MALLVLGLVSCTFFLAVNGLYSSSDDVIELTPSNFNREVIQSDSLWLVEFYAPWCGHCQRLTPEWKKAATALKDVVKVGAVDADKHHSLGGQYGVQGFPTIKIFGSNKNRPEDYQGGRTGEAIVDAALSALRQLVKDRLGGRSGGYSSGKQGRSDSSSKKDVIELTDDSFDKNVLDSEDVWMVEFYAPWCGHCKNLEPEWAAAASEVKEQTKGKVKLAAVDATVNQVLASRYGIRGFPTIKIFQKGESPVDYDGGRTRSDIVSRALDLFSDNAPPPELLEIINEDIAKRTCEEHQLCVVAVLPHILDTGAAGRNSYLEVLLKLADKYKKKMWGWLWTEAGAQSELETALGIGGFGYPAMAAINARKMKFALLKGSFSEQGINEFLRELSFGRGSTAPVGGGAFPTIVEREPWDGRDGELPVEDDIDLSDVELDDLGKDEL
Starred values were filed as active, the others as inactive; / = no result shown.

SMILES	PglD inh	PDI turbidity	PvdQ acylase	IMP-1 inhibitor	VIM-2 inhibitor	ERp5 block
S=c1[nH]nc(-c2ccc3ccccc3n2)n1-c1ccc2ncccc2c1	/	19.1	4.5	-0.3	4.0	3.5
C[C@@H]1CN([C@@H](C)CO)C(=O)Cc2cc(NC(=O)Nc3ccc(C(F)(F)F)cc3)ccc2O[C@@H]1CN(C)S(C)(=O)=O	0.7	/	/	/	/	2.4
O=C(NNC(=O)c1ccc2ccccc2c1)Nc1ccc(F)cc1	-6.9	3.7	-12.4	-3.2	-1.6	26.0*
O=C1c2cccc3cccc(c23)C(=O)N1c1ccc2ncccc2c1	-4.6	-1.6	2.0	9.3*	0.6	/
Cc1ccc2nc3n(c(=O)c2c1)-c1ncccc1C(=O)NC3Cc1ccccc1 (stereo unspecified)	0.3	-7.1	/	/	/	4.1
Cc1noc(C)c1S(=O)(=O)N(C)C[C@@H]1Oc2ccc(NC(=O)Cc3ccccc3)cc2CC(=O)N([C@H](C)CO)C[C@@H]1C	4.1	/	/	/	/	/
C[C@@H]1CCCCO[C@@H](CN(C)S(=O)(=O)c2cccs2)[C@@H](C)CN([C@H](C)CO)C(=O)c2cc(NC(=O)Nc3cccc4ccccc34)ccc2O1	1.1	/	/	/	/	/
O=C(NC1CCCC1)[C@@H]1[C@@H](CO)[C@@H]2Cn3c(ccc(-c4cccnc4)c3=O)[C@H]1N2CC1CC1	0.8	/	/	/	/	27.7*
COCC#Cc1ccc(CC[C@H]2O[C@H]3CC[C@@H](CO)O[C@H]3C[C@@H]2n2cc(C3CC3)nn2)cc1	/	/	/	/	/	-2.9
O=C(C[C@@H]1C[C@H]2c3cc(NC(=O)C4CCC4)ccc3O[C@H]2[C@@H](CO)O1)NCC(F)(F)F	2.2	/	/	/	/	77.2*
CCn1cc(C(=O)Nc2sc(C)c(C)c2C(=O)OC)cn1	/	2.4	-7.7	-5.5	1.1	/
CCC(=O)N1CC2(C1)[C@@H](c1ccccc1)[C@H](CO)N2C(=O)NC(C)C	/	/	/	/	/	-0.6
COc1ccccc1CC(=O)N1CCN(c2ccccn2)CC1	-2.7	2.7	-8.8	5.9*	-0.9	/
COc1ccc(C[C@@H]2CCc3cnnn3COC[C@H](C(C)C)NC2=O)cc1	/	/	/	/	/	0.2
Cn1nnnc1SCc1cccc(CSc2nnnn2C)n1	0.8	-4.8	5.5	5.3*	-0.3	-2.4
CN1CCN(C(=O)C[C@@H]2C[C@@H]3c4cc(NC(=O)C5CCOCC5)ccc4O[C@@H]3[C@H](CO)O2)CC1	0.0	/	/	/	/	36.9*
Cc1ccc(CC2C(=O)N(c3cc(Cl)ccn3)C(=O)C2C)cc1 (stereo unspecified)	/	-5.4	-11.0	13.4*	-0.3	8.8
Cc1ccc2[nH]ccc(=O)c2c1	-4.5	-2.6	-6.5	-1.8	-1.8	3.8
COc1ccc(/C=N/n2c(SC)nnc2-c2ccccc2)cc1C	-3.6	-10.9	-5.9	-3.4	6.6	-2.3
CC(=O)N1CCC2(CC1)C(C#N)=C(N)Oc1n[nH]c(CSc3ccc(C)cc3)c12	-3.7	-1.8	15.5	-4.7	-1.3	/
C[C@@H]1CN([C@H](C)CO)S(=O)(=O)c2ccc(C#CC3CC3)cc2O[C@H]1CN(C)C(=O)CC1CC1	-1.8	/	/	/	/	-3.0
COc1cccc2c3c(c(C)nc12)CCN3c1ccccc1	/	-1.2	-2.6	-2.0	10.6*	-4.2
CCCc1cc(NCCCCO)n2c(nc3ccccc32)c1C#N	-5.2	-9.3	-8.7	-1.1	6.9	/
CCC(NS(=O)(=O)c1ccc(C)cc1)C(=O)N1CCN(c2ccccn2)CC1 (stereo unspecified)	4.7	/	-3.1	4.5*	-2.2	2.4
CO[C@H]1CN(C)C(=O)c2cc(NC(=O)C3CC3)ccc2OC[C@@H](C)N(Cc2nccs2)C[C@H]1C	1.6	/	/	/	/	4.5
SMILES	PglD inh	PDI turbidity	PvdQ acylase	IMP-1 inhibitor	VIM-2 inhibitor	ERp5 block
COc1ccc(-c2cc(=O)oc3cc(OCC(C)=O)ccc23)cc1	1.4	-7.2	-6.5	-1.8	3.4	-0.1
CC(C)C(NC(=O)c1ccc(F)cc1)C(=O)N1CCOCC1 (stereo unspecified)	-5.8	-7.3	-2.6	/	/	27.4*
O=C(CSc1nnc(C2CC2)n1Cc1ccccc1)N1CCN(S(=O)(=O)c2ccccc2)CC1	0.2	-1.8	-7.0	-1.1	-1.4	/
CCc1nc(N[C@@H](Cc2c[nH]c3ccccc23)C(=O)O)c2oc3ccccc3c2n1	-5.1	18.4	-0.3	-3.2	-1.2	/
Cc1n[nH]c(=S)n1-c1ccccc1	/	0.0	-12.7	2.4	10.2*	3.5
CCc1[nH]nc2c1C1(CCN(C(=O)c3ccccc3)CC1)C(C#N)=C(N)O2	/	5.6	-3.3	-9.2	10.8*	4.1
Cc1nc(SCc2ccccc2C#N)n[nH]1	0.5	-4.4	2.5	4.9*	0.8	1.3
Cc1cc(NCc2ccccc2)n2ncc(-c3ccccc3)c2n1	0.1	4.0	-18.8	-4.1	-2.6	-1.2
Cc1cccc(-n2c(SCc3cc(=O)n4ccsc4n3)nc3ccccc32)c1	-2.4	-8.8	2.4	5.0*	-0.6	/
CCNC(=O)C[C@@H]1CC[C@H]2[C@@H](COC[C@@H](O)CN2C(=O)CC)O1	0.3	/	/	/	/	-1.1
COc1ccc(-c2sc(C(=O)c3ccc(Cl)cc3Cl)cc2CC(=O)O)cc1	2.9	7.4	-12.6	-1.2	10.7*	2.6
O=C(CSc1nnc(C2CC2)n1Cc1ccccc1)c1ccc(S(=O)(=O)N2CCOCC2)cc1	-5.6	3.8	-6.8	-2.8	22.7*	/
C[C@@H]1CN([C@H](C)CO)C(=O)c2cccc(NC(=O)Nc3ccc4c(c3)OCO4)c2O[C@@H]1CN(C)Cc1ccc(C(=O)Nc2ccccc2N)cc1	0.9	/	/	/	/	1.3
COc1cccc(-c2n[nH]c(=S)n2Cc2ccco2)c1	-0.3	-1.5	2.3	-4.9	9.1*	1.0
Cc1nc(N[C@@H](Cc2c[nH]c3ccccc23)C(=O)O)c2oc3ccccc3c2n1	-1.4	/	8.9	-0.6	8.8*	/
COc1ccc(C2C(C#N)=C(N)N(c3sc4c(c3C#N)CCCC4)C3=C2C(=O)CC(C)(C)C3)cc1OC (stereo unspecified)	3.8	8.2	-9.1	-5.1	-4.0	/
C/C(=N\NC(=O)C(N)=O)c1cccc([N+](=O)[O-])c1	/	-0.9	-6.4	15.5*	-1.6	0.6
O=C(C[C@H]1C[C@H]2c3cc(NC(=O)CC4CC4)ccc3O[C@H]2[C@@H](CO)O1)NCc1ccc(-c2ccccc2)cc1	2.8	/	/	/	/	52.7*
COc1ccc(NC(=O)N(C)C[C@@H]2OCCCC[C@H](C)Oc3ccc(NS(=O)(=O)c4ccc(C)cc4)cc3C(=O)N([C@H](C)CO)C[C@H]2C)cc1	17.2*	/	/	/	/	1.5
C[C@H]1CN([C@@H](C)CO)C(=O)Cc2cc(NC(=O)c3ccncc3)ccc2O[C@H]1CN(C)S(=O)(=O)c1cn(C)cn1	7.1	/	/	/	/	74.4*
COc1ccc(-c2csc(NC3CCCCC3)n2)c(OC)c1	-0.9	-4.1	-18.6	8.0*	-2.1	-4.6
COc1ccc(-c2n[nH]c(=S)n2Cc2ccccc2)cc1OC	2.8	0.3	-10.3	-0.9	7.8*	1.9
CCN1[C@@H]2c3cccc(=O)n3C[C@@H]2[C@@H](CO)[C@@H]1C(=O)NC1Cc2ccccc2C1	4.3	/	/	/	/	-1.9

From PubChem
